From ChEMBL document CHEMBL4257552, “2-Aminobenzimidazoles as antibiofilm agents against Salmonella enterica serovar Typhimurium” (Medchemcomm, 2018) come the findings set out here.

Structures are written as SMILES.

In one series the test system is Salmonella typhimurium. Description: Antibiofilm activity against Salmonella typhimurium ATCC 14028 after 24 hrs by crystal violet staining based assay. It counts as functional, organism-based, Salmonella enterica subsp. enterica serovar Typhimurium. The following applies: Salmonella enterica, ATCC 14028, 24 h. The gist of the method:
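S. Typhimurium ATCC 14028 overnight TSB culture subcultured to OD600 0.08 in 1:20 TSB:water, compound added at set concentrations, static incubation in PVC 96-well plates 24 h at 30 °C. IC50 from dose-response curves.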
Broadly, the IC50 is the concentration that gives 50% inhibition. A high value points to a need for much substance. Molecule `CCCCCCCCCCCC(=O)Nc1ccc2c(c1)nc(N)n2CCCc1ccccc1` displayed an IC50 of more than 50 µM.

As for `CCCCCc1ccc(C(=O)Nc2ccc3c(c2)nc(N)n3CCc2cnc[nH]2)cc1`, the IC50 was 20 to 40 µM.

The molecule `CCCCCc1ccc(C(=O)Nc2ccc3c(c2)nc(N)n3CC(C)C)cc1` yielded an IC50 of 10 to 15 µM.

Take `CCCCCc1ccc(C(=O)Nc2ccc3nc(N)n(C(C)C)c3c2)cc1`: the IC50 lay within 20 to 40 µM.

`CCCCCCCc1ccc(C(=O)Nc2ccc3c(c2)nc(N)n3CCCc2ccccc2)cc1` returned an IC50 of 15 to 20 µM.

`Nc1nc2cc(NC(=O)c3cc(Br)cc(Br)c3)ccc2n1CCCc1ccccc1` came in with an IC50 of 5.58 µM.

Regarding `CCCCCc1ccc(C(=O)Nc2ccc3[nH]c(N)nc3c2)cc1`, the IC50 is 20 to 40 µM.

`CCCCCc1ccc(C(=O)Nc2ccc3nc(N)n(CC)c3c2)cc1` came in with an IC50 of 20 to 40 µM.

Take `CCCCCCCCc1ccc(C(=O)Nc2ccc3c(c2)nc(N)n3CCCc2ccccc2)cc1`: the IC50 is more than 50 µM.

The molecule `Cl.Nc1nc2cc(NC(=O)c3ccc(Cl)c(Cl)c3)ccc2n1CCCc1ccccc1` showed an IC50 of 6.3 µM.

For the molecule `CCCCCc1ccc(C(=O)Nc2ccc3c(c2)nc(N)n3CCc2c[nH]c3ccccc23)cc1`, the IC50 lay in the range of 10 to 15 µM.

Consider `CCCCCc1ccc(C(=O)Nc2ccc3c(c2)nc(N)n3CCCCc2ccccc2)cc1`, for which inhibition was half-maximal at 9.59 µM (IC50).

With `CCCCCc1ccc(C(=O)Nc2ccc3c(c2)nc(N)n3CCCC)cc1`, the IC50 lay within 15 to 20 µM.

The molecule `CCCCCc1ccc(C(=O)Nc2ccc3c(c2)nc(N)n3C(C)C)cc1` registered an IC50 of 20 to 40 µM.

Consider `CCCCc1ccc(C(=O)Nc2ccc3c(c2)nc(N)n3CCCc2ccccc2)cc1`, for which the IC50 lay in the range of 10 to 15 µM.

As to `CCCc1ccc(C(=O)Nc2ccc3c(c2)nc(N)n3CCCc2ccccc2)cc1`, the IC50 lay in the range of 15 to 20 µM.

Take `CCCCCCCCn1c(N)nc2cc(NC(=O)c3ccc(CCCCC)cc3)ccc21`: the IC50 amounted to 6.66 µM.

In turn, `CCCCCCCCCCCCn1c(N)nc2cc(NC(=O)c3ccc(CCCCC)cc3)ccc21` showed an IC50 of 20 to 40 µM.

Molecule `CCCCCCCC(=O)Nc1ccc2c(c1)nc(N)n2CCCc1ccccc1` registered an IC50 of more than 40 µM.

Regarding `CCCCCCCCCC(=O)Nc1ccc2c(c1)nc(N)n2CCCc1ccccc1`, the IC50 lay in the range of 10 to 15 µM.

With `CCCCCc1ccc(C(=O)Nc2ccc3c(c2)nc(N)n3CCCc2ccccc2)cc1`, the IC50 was determined as 13.1 µM.

In the case of `CCCCCc1ccc(C(=O)Nc2ccc3c(c2)nc(N)n3C)cc1`, the IC50 lay in the range of 20 to 40 µM.

`CCCCCc1ccc(C(=O)Nc2ccc3nc(N)n(C)c3c2)cc1`: the IC50 was in the range of 20 to 40 µM.

In turn, `CCCCCCn1c(N)nc2ccc(NC(=O)c3ccc(CCCCC)cc3)cc21` yielded an IC50 of 10 to 15 µM.

The molecule `CCCCCCc1ccc(C(=O)Nc2ccc3c(c2)nc(N)n3CCCc2ccccc2)cc1` had an IC50 of 15 to 20 µM.

Consider `CCCCCc1ccc(C(=O)Nc2ccc3c(c2)nc(N)n3C2CCCC2)cc1`, for which the IC50 was in the range of 15 to 20 µM.

`Cl.Nc1nc2cc(NC(=O)c3cc(Cl)cc(Cl)c3)ccc2n1CCCc1ccccc1` registered an IC50 of 10 to 15 µM.

The molecule `CCCCCCn1c(N)nc2cc(NC(=O)c3ccc(CCCCC)cc3)ccc21` gave an IC50 of 10.8 µM.

`CCCCCCCCCCn1c(N)nc2cc(NC(=O)c3ccc(CCCCC)cc3)ccc21` displayed an IC50 of 20 to 40 µM.

Molecule `CCc1ccc(C(=O)Nc2ccc3c(c2)nc(N)n3CCCc2ccccc2)cc1` showed an IC50 of 20 to 40 µM.

`Cl.Nc1nc2cc(NC(=O)Nc3ccc(Cl)c(Cl)c3)ccc2n1CCCc1ccccc1`: it took 7.69 µM to reach half-maximal inhibition (IC50).

Take `CCCCCCC(=O)Nc1ccc2c(c1)nc(N)n2CCCc1ccccc1`: the IC50 fell in the range of 20 to 40 µM.

`Nc1nc2cc(C(=O)Nc3ccc(Cl)c(Cl)c3)ccc2n1CCCc1ccccc1` had an IC50 of 12.6 µM.

In the case of `CCCCCCCCC(=O)Nc1ccc2c(c1)nc(N)n2CCCc1ccccc1`, the IC50 lay in the range of 15 to 20 µM.

Molecule `CCCCCc1ccc(C(=O)Nc2ccc3nc(N)n(CCCC)c3c2)cc1` gave an IC50 of 10 to 15 µM.

`CCCOc1ccc(C(=O)Nc2ccc3c(c2)nc(N)n3CCCc2ccccc2)cc1`: the IC50 was in the range of 10 to 15 µM.

The molecule `CCCCCc1ccc(C(=O)Nc2ccc3c(c2)nc(N)n3C2CCCCC2)cc1` came in with an IC50 of 15 to 20 µM.

In the case of `Nc1nc2cc(NC(=O)c3ccc(Br)c(Br)c3)ccc2n1CCCc1ccccc1`, the IC50 was 5.38 µM.

Molecule `CCCCOc1ccc(C(=O)Nc2ccc3c(c2)nc(N)n3CCCc2ccccc2)cc1` showed an IC50 of 15 to 20 µM.

Molecule `CCCCCCCCCCC(=O)Nc1ccc2c(c1)nc(N)n2CCCc1ccccc1` had an IC50 of 10 to 15 µM.

On to `CCCCCOc1ccc(C(=O)Nc2ccc3c(c2)nc(N)n3CCCc2ccccc2)cc1.Cl`, for which the concentration for half-maximal inhibition (IC50) stood at 5.22 µM.

In turn, `CCCCCCCCCCCCCC(=O)Nc1ccc2c(c1)nc(N)n2CCCc1ccccc1` returned a half-maximal inhibitory concentration (IC50) of more than 50 µM.

The test system of a further series is Salmonella typhimurium. Description: Inhibition of planktonic growth of Salmonella typhimurium ATCC 14028 after 2 to 24 hrs. The conditions noted are these: salmonella enterica subsp. enterica serovar typhimurium. The class given is organism-based. The gist of the method:
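Overnight TSB culture diluted into fresh 1:20 TSB (OD600 0.08), 3 mL tubes with compound or untreated control, shaken at 30 °C. Samples at 2, 4, 6, 8 and 24 h serially diluted in 1:20 TSB, plated on nutrient agar, incubated overnight at 37 °C, and colonies counted.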
For `Cl.Nc1nc2cc(NC(=O)Nc3ccc(Cl)c(Cl)c3)ccc2n1CCCc1ccccc1`, the Activity entry was “Non-Toxic”.

With `CCCCCOc1ccc(C(=O)Nc2ccc3c(c2)nc(N)n3CCCc2ccccc2)cc1.Cl`, the “growth inhibition (GI)” value is “Non-Toxic”.

The subject of another series is Galleria mellonella. Description: Toxicity in Galleria mellonella at 400 mg/kg. The class given is organism-based. The conditions noted are these: in vivo.
Consider `Cl.Nc1nc2cc(NC(=O)c3ccc(Cl)c(Cl)c3)ccc2n1CCCc1ccccc1`, for which the Activity result is recorded as “Non-Toxic”.

As for `Cl.Nc1nc2cc(NC(=O)c3cc(Cl)cc(Cl)c3)ccc2n1CCCc1ccccc1`, the Activity result is listed as “Non-Toxic”.
